Most compounds without a hit are left out; they make up all but 3.8% or so of the library.
KCNQ1 inh: inhibitors of human KCNQ1 potassium channel; 1.3% of 310,000 active; CHO-K1 KCNQ1, FluxOR thallium flux fluorescence; active compounds read high; B-score at 10 µM; P51787; AID 2642;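 active means compounds whose thallium flux B-score, printed positive for inhibition, exceeds three library SD while starting fluorescence stays within three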;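 further: channel opened by potassium depolarization with thallium stimulus after 20 min compound exposure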
hERG rescue: hERG (human) protection from proarrhythmic block | Q12809 | CHO-hERG, FluxOR thallium flux, dofetilide IC70 present | 0.51% of 310,000 active | activation (rescue from dofetilide block), less the hit threshold, % at 10 µM | AID 1511;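 active means activation above the mean of controls blocked by dofetilide plus 5 SD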;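 further: thallium influx through hERG after potassium depolarization seen as dye fluorescence rise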
KCNK9 inh: human KCNK9 channel inhibition; Q9NPC2; HEK293 KCNK9, FluxOR thallium flux fluorescence; active compounds read low; B-score at 10 µM; 1.2% of 310,000 active;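 active means ratio B-score over 3 SD below the library mean, with starting fluorescence within 5 SD of its mean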;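 further: negative B-score means less thallium flux so channel inhibition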
Target sequence (Q9NPC2 whole entry, looked up): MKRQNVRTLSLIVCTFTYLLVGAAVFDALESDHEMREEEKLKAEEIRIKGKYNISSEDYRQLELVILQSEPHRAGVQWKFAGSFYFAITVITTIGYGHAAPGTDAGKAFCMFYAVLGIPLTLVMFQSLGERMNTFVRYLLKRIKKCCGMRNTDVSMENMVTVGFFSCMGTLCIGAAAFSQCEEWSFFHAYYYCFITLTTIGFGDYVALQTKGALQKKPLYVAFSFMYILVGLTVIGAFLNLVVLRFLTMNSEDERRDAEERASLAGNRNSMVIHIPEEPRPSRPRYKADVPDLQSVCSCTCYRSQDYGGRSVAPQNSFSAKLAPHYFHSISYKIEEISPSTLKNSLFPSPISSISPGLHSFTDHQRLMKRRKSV
KCNQ1 pot: human KCNQ1 channel potentiation or activation. B-score at 10 µM. 0.35% of 310,000 active. P51787. CHO-K1 KCNQ1, thallium flux FluxOR fluorescence; active compounds read high;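 active means fluorescence ratio B-score, a plate-corrected score, at least three library SD, with initial intensity B-score within 5 SD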
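System: CHO-K1 cells stably expressing KCNQ1 / Medium: assay buffer for compound exposure, DMSO matched across wells / Reagent: thallium- and potassium-containing depolarizing buffer / Compound: one concentration, matched DMSO / Incubation: 20 min compound pretreatment at room temperature / Measured by: kinetic FluxOR fluorescence, 10 s baseline plus 110 s post-stimulus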
KCNK3 block: human KCNK3 channel inhibition, primary screen; B-score at 10 µM; AID 602410; 0.84% of 340,000 active; CHO-KCNK3 thallium flux, FluxOR fluorescence; active compounds read low;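 active means B-score under library mean minus 4 SD, starting fluorescence ratio at most library mean plus 5 SD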;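 further: more negative B-score means stronger inhibition of thallium flux through KCNK3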
Kir21 block: blocks the mouse Kir2.1 inward-rectifier potassium channel | P35561 | HEK293-Kir2.1, FluxOR thallium flux fluorescence; active compounds read low | B-score at 10 µM | 0.85% of 310,000 active | AID 1672;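 active means fluorescence ratio B-score at or below minus 3 SD of library scores, with starting-brightness B-score within 2 SD, cut at about -4.2 in these data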;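 further: channel flux triggered by added potassium and thallium sulfate stimulus; B-score of peak minus minimum fluorescence over baseline after thallium stimulus; more negative B-score means stronger Kir2.1 block with less thallium influx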
Large screens that a line does not name were inactive.

O=C(CCn1c(=O)oc2ccccc21)N1CCN(c2ccccc2F)CC1	hERG rescue 5.3
COc1ccc(CCNC(=O)c2nn(C)c3c2CS(=O)(=O)c2ccccc2-3)c(OC)c1	none
CCc1cc(=O)n2c([nH]c3ccccc32)c1C#N	none
CCC(=O)OCCNc1cc(Sc2nc3ccccc3s2)c2nonc2c1[N+](=O)[O-]	KCNQ1 inh 6
COC(=O)c1cc2sccc2n1Cc1nc(-c2ccc(Cl)cc2)oc1C	none
C=CCN1C(=O)/C(=C/c2ccc(OC(C)=O)c(OCC)c2[N+](=O)[O-])SC1=S	KCNQ1 inh 12
CCN(C/C=C/c1ccccc1OC)Cc1ccccc1	Kir21 block -4.8
COc1ccc(-c2cn3nc(SCC(=O)NC4CCCCC4)ccc3n2)cc1	hERG rescue 5.3
CN(Cc1ccon1)C(=O)C1CCC(=O)N(Cc2ccc(Cl)cc2)C1 (configuration not stated)	none
Cn1c(-c2ccc3c(c2)OCO3)cnc1NCc1ccccc1Cl	Kir21 block -4.3
CCOC(=O)CN1NC2(CCC(C(C)(C)C)CC2)NC1=S (configuration not stated)	hERG rescue 8.7
CCOC(=O)c1ccccc1NC(=O)CSc1nnc(COc2ccccc2)n1CC	Kir21 block -6.21
CCCN1C(=O)/C(=C/c2ccc(C)s2)NC1=S	hERG rescue 32, KCNQ1 pot 32
CC[n+]1ccccc1/C=C/c1ccc(N(C)C)cc1	KCNQ1 inh 8
Cc1nc(NCC2CCCO2)c2oc3ccccc3c2n1 (configuration not stated)	none
COc1ccccc1C(=O)NC(=O)COC(=O)CNC(=O)c1ccccc1F	none (no result: KCNQ1 inh, hERG rescue, KCNK9 inh, KCNQ1 pot, Kir21 block)
O=C(CCl)N(c1ccccc1)c1c[nH]c2ccccc12	none
COc1ccc(N(C(=O)c2snc(C(N)=O)c2N)C(C(=O)NC2CCCCC2)c2ccc(C)o2)c(OC)c1 (configuration not stated)	KCNQ1 inh 6
COc1cc(C(=O)NC(=S)N2CCN(C)CC2)cc(OC)c1OC	none (no result: KCNQ1 inh, hERG rescue, KCNK9 inh, KCNQ1 pot, Kir21 block)
COc1ccc(CNC(=O)c2ccc(N3CCOCC3)c([N+](=O)[O-])c2)cc1	Kir21 block -4.88
COc1ccccc1CCC(=O)Nc1cccc(S(=O)(=O)N2CCCCCC2)c1	KCNQ1 inh 6
Cc1sc2nc(C(C)Sc3n[nH]c(N)n3)[nH]c(=O)c2c1C (configuration not stated)	none (no result: KCNK3 block)
CN1CCCC(OC(=O)c2cc(Cl)cc(Cl)c2)C1 (configuration not stated)	Kir21 block -4.3
O=C1CC(c2ccco2)CC(O)=C1C=Nc1cc(Cl)ccc1Cl (configuration not stated)	none
Cc1cccc(C)c1NC(=O)CN(C)C(=O)Cn1c(=O)cnc2ccccc21	none
COc1ccc(S(=O)(=O)N2CCSC2c2ccccc2)cc1 (configuration not stated)	none
Cc1ccc(NC(=O)N2CCCN(Cc3ccc(F)cc3)C2)cc1C	Kir21 block -5.4
CC1CCc2c(sc(NC(=O)c3ccccc3C(=O)O)c2C#N)C1 (configuration not stated)	none
CCOC(=O)CC(C)(C)/C(C)=N/Nc1ccc([N+](=O)[O-])cc1[N+](=O)[O-]	none
O=C(C[n+]1ccccc1)N/N=C/c1cccs1	none
O=c1c2cc(Br)ccc2nc(-c2ccc([N+](=O)[O-])cc2)n1O	hERG rescue 16, KCNQ1 pot 26
CC(C)Cc1ccc(C(C)C(=O)Nc2ccc(O)cc2)cc1 (configuration not stated)	KCNQ1 pot 10
Cc1ccc2cc(/C=C3\N=C(c4ccccc4)OC3=O)c(N3CCOCC3)nc2c1	KCNQ1 inh 8 (no result: KCNK3 block)
Cc1cc2cc(CCNS(=O)(=O)c3ccc(F)cc3)c(=O)[nH]c2cc1C	none
COc1ccc(-c2cc(C(=O)N3CCN(C(c4ccccc4)c4ccccc4)CC3)no2)cc1OC	none
CCc1ccccc1NC(=O)CCc1nc(-c2cccs2)no1	none
COc1ccc(NC(=O)CN(c2ccc(OC)c(Cl)c2)S(=O)(=O)c2ccccc2)c(OC)c1	KCNQ1 inh 6
COc1ccc(OC)c(NC(=O)CN2C(=O)NC(C)(c3ccc4c(c3)OCCO4)C2=O)c1 (configuration not stated)	none (no result: KCNQ1 inh, hERG rescue, KCNK9 inh, KCNQ1 pot, Kir21 block)
COc1ccc(CC(=O)NNC(=O)c2ccc(NC(C)=O)cc2)cc1	none
CN1CCN(CC#CCn2c3ccccc3c3ccccc32)CC1	Kir21 block -7.1
CCC(=O)N1CCc2cc(S(=O)(=O)CCC(=O)N3CCN(c4ccc(F)cc4)CC3)ccc21	none
Cc1ccc(-c2nc3ccccc3o2)cc1NC(=O)c1ccc2c(c1)OCO2	none
CCN1C(=O)/C(=C/c2ccc(C)s2)NC1=S	hERG rescue 10.0, KCNQ1 pot 10
COc1ccc(-c2cc(C(=O)N3CCN(C(c4ccccc4)c4ccccc4)CC3)no2)cc1	none
Cc1ccc(C2C(/C=C3/SC(=S)NC3=O)=C(c3cccs3)Oc3ccccc32)cc1 (configuration not stated)	KCNQ1 pot 8
Cc1ccc(Cc2c[nH]c(=S)s2)cc1	hERG rescue 27, KCNQ1 pot 38
COc1cccc(N(C(=O)Cn2nnc(-c3ccc(C)o3)n2)C(C(=O)NC(C)(C)C)c2cccs2)c1 (configuration not stated)	hERG rescue 6.4
CCSc1nc2sc3c(c2c(=O)[nH]1)CC(C)(CC)OC3 (configuration not stated)	none
Cc1ccc(NC(=O)c2cccs2)cc1S(=O)(=O)Nc1cccc(Cl)c1	KCNK9 inh -7.8
CC(C)(C)c1ccc(OCCC(=O)OCC(=O)NC2CCS(=O)(=O)C2)cc1 (configuration not stated)	none
CCc1ccn2cc(-c3ccc4c(c3)OCO4)nc2c1	KCNK9 inh -7.3
Fc1cc(F)c2nc(N3CCCCC3)sc2c1	hERG rescue 5.1
CN=C(Nc1ccc(C(=O)OC)s1)c1ccc(Cl)cc1	none
O=C(NC(Nc1nc2ccc([N+](=O)[O-])cc2s1)(C(F)(F)F)C(F)(F)F)c1ccccc1Cl	KCNQ1 inh 10, Kir21 block -5
CC1CN(c2ccc([N+](=O)[O-])c(NCCOc3ccccc3)c2)CCN1 (configuration not stated)	Kir21 block -5.1
Cc1ccc(C(=O)OCC(=O)NC(C)C2CC3CCC2C3)cc1N (configuration not stated)	none (no result: KCNQ1 inh, hERG rescue, KCNK9 inh, KCNQ1 pot, Kir21 block)
CCCCN=C(NNc1ccc(Br)cc1)C(=O)OCC	KCNK9 inh -7.57
Cc1ccc(NC(=O)COc2ccccc2C(=O)NCc2ccccc2)cc1	none (no result: KCNQ1 inh, hERG rescue, KCNK9 inh, KCNQ1 pot, Kir21 block)
CCCCCCN1CC(C(=O)OCC)C(=O)C1=O (configuration not stated)	none
CC(C)NC(=O)/C(C#N)=C/c1ccc(N(C)C)o1	KCNQ1 inh 7

High-throughput results as filed in PubChem BioAssay.
